Results: ChEMBL document CHEMBL4819107, “Substituted N-(4-amino-2-chlorophenyl)-5-chloro-2-hydroxybenzamide analogues potently inhibit respiratory syncytial virus (RSV) replication and RSV infection-associated inflammatory responses” (Bioorg Med Chem, 2021)
Calls of active or inactive are those of the source. The rule behind the calls is not given here.

What was measured:
[1] = system: Respiratory syncytial virus; experiment: Antiviral activity against RSV infected in human A549 cells assessed as reduction in viral titer at 10 uM incubated for 15 hrs by immunostaining analysis; type: functional
Method in brief: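 RSV long strain (propagated in HEp-2, sucrose-gradient purified) infected A549 cells at MOI 1 for 2 h. Inoculum removed, then compound at 10 μM for 15 h. Progeny virus titred by immunostaining in HEp-2 cells with biotin-conjugated goat anti-RSV antibody. Log reduction = log10 mean titer of vehicle-treated cells minus log10 mean titer with compound.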

A549 [2] = experiment: Antiinflammatory activity against in human A549 cells assessed as reduction in RSV-induced IRF3 mRNA expression at 10 uM incubated for 4 hrs by qRT-PCR analysis; type: functional, cell-based
A549 [3] = experiment: Antiinflammatory activity against in human A549 cells assessed as reduction in RSV-induced NF-kappaB mRNA expression at 10 uM incubated for 4 hrs by qRT-PCR analysis; type: functional, cell-based
A549 [4] = experiment: Antiinflammatory activity against in human A549 cells transfected with NF-kappaB-Luc assessed as reduction in RSV-induced NF-kappaB activation at 10 uM incubated for 15 hrs by luciferase reporter gene assay; type: functional, cell-based
Method in brief: (§1)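 A549 cells transfected in triplicate with luciferase plasmids, either NF-κB-Luc or IRF-3-site reporters. At 20 h post-transfection, infected with RSV (MOI 1). Virus removed at 2 h, then 10 μM compound added for 15 h. Cells then harvested and lysed for luciferase activity.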

A549 [5] = experiment: Cytotoxicity against human A549 cells assessed as reduction in cell viability incubated for 15 hrs by trypan blue assay; conditions: a549, 15 h
A549 [6] = experiment: Antiinflammatory activity against in human A549 cells transfected with PRDIII-I-Luc and IRF-3-Luc assessed as reduction in RSV-induced IRF3 activation at 10 uM incubated for 15 hrs by luciferase reporter gene assay; type: functional, cell-based; method in brief: as §1
[7] = system: Respiratory syncytial virus; experiment: Antiviral activity against RSV infected in human A549 cells assessed as reduction in viral RNA at 10 uM measured upto 24 hrs by qRT-PCR analysis; type: functional, organism-based; conditions: time hrs <=24
Method in brief: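 A549 cells infected with RSV (MOI 1), then given 10 μM compound. RSV genome copies in cells quantified by RT-qPCR at 6, 15 and 24 h post-treatment. A fusion inhibitor served as a reference control.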

[8] = system: Respiratory syncytial virus; experiment: Antiviral activity against RSV infected in human A549 cells assessed as reduction in viral genome copies at 10 uM measured after 15 hrs by RT-qPCR analysis
SAEC [9] = experiment: Antiinflammatory activity against in human SAEC cells assessed as reduction in RSV-induced MIP-1beta production at 10 uM incubated for 4 hrs by immunoassay; type: functional, cell-based
Method in brief: (§2)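 Primary small airway epithelial cells infected with RSV long strain at MOI 5. Virus removed at 2 h, then 10 μM compound added. Supernatant collected 4 h post-treatment. Cytokines/chemokines quantified with a multiplex human profiling bead kit (Bio-Plex).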

SAEC [10] = experiment: Antiinflammatory activity against in human SAEC cells assessed as reduction in RSV-induced TNF-alpha production at 10 uM incubated for 4 hrs by immunoassay; type: functional, cell-based; method in brief: as §2
SAEC [11] = experiment: Antiinflammatory activity against in human SAEC cells assessed as reduction in RSV-induced IL-6 production at 10 uM incubated for 4 hrs by immunoassay; type: functional, cell-based; method in brief: as §2
[12] = target: T1, Interferon regulatory factor 3 (Homo sapiens) (UniProt Q14653); experiment: Inhibition of poly I:C-induced IRF3 (unknown origin) transfected in human HEK293 cells co-transfected with IRF3-Luc gene incubated for 4 hrs by luciferase reporter gene; type: cell-based
T1 sequence (whole entry): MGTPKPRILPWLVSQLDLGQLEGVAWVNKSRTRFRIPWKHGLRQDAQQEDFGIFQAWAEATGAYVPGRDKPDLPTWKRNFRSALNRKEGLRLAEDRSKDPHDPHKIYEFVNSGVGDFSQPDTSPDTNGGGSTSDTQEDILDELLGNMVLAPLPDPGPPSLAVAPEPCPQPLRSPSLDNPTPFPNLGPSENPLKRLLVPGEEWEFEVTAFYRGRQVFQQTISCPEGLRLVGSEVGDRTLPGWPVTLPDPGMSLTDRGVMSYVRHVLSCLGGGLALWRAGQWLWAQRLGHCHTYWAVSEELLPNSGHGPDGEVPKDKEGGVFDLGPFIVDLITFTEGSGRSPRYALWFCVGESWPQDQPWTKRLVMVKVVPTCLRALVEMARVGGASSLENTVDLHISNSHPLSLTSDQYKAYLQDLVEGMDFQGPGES
Method in brief: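 HEK-293 cells transiently transfected with IRF-3 or NF-κB luciferase reporter. At 15 h post-transfection, cells transfected with Poly I:C in the presence of compound. Luciferase activity then measured.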

[13] = target: Interferon regulatory factor 3 (Homo sapiens) (UniProt Q14653); experiment: Inhibition of IRF3 in RSV-infected human A549 cells assessed as reduction in IRF3 nuclear translocation at 10 uM measured upto 15 hrs by Western blot analysis; conditions: time hrs <=15
[14] = target: T2, Nuclear factor NF-kappa-B complex (Homo sapiens) (UniProt Q00653+P19838+Q04206); experiment: Inhibition of NF-kappaB in human A549 cells assessed as reduction in p65 Ser536 phosphorylation at 10 uM measured after 15 hrs by Western blot analysis; type: cell-based
Method in brief: (§3)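 A549 cells infected or mock-infected with RSV (MOI 1), then treated with 10 μM compound for 15 h. Nuclear extracts prepared and analysed by western blot after SDS-PAGE and PVDF transfer. β-actin as loading control.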

[15] = target: T2, Nuclear factor NF-kappa-B complex (Homo sapiens); experiment: Inhibition of NF-kappaB in human A549 cells assessed as reduction in p65 nuclear translocation at 10 uM measured after 4 hrs by Western blot analysis; type: cell-based
Method in brief: (§4)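 A549 cells infected or mock-infected with RSV (MOI 5), then treated with 10 μM compound for 4 h. Nuclear extracts (or total lysates) prepared, resolved by SDS-PAGE, transferred to PVDF, and probed by western blot. β-actin as loading control.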

[16] = target: T2, Nuclear factor NF-kappa-B complex (Homo sapiens); experiment: Inhibition of NF-kappaB in human A549 cells assessed as reduction in p65 nuclear translocation at 10 uM measured after 15 hrs by Western blot analysis; type: cell-based; method in brief: as §3
[17] = target: T2, Nuclear factor NF-kappa-B complex (Homo sapiens); experiment: Inhibition of NF-kappaB in human A549 cells assessed as reduction in p65 Ser536 phosphorylation at 10 uM measured after 4 hrs by Western blot analysis; type: cell-based; method in brief: as §4
[18] = system: Respiratory syncytial virus; experiment: Antiviral activity against RSV infected in human A549 cells assessed as reduction in viral N protein at 10 uM incubated for 15 hrs by Western blot analysis; type: functional, organism-based
Method in brief: (§5)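 A549 cells infected with RSV (MOI 1) and treated with 10 μM compound for 15 h. Viral proteins detected by western blot of lysates using anti-RSV or anti-F antibodies, with β-actin as loading control. Membranes blocked in 5% milk in TBS-Tween 20.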

[19] = target: T2, Nuclear factor NF-kappa-B complex (Homo sapiens); experiment: Inhibition of NF-kappaB in human A549 cells assessed as reduction in p65 Ser276 phosphorylation at 10 uM measured after 4 hrs by Western blot analysis; type: cell-based; method in brief: as §4
[20] = system: Respiratory syncytial virus; experiment: Antiviral activity against RSV infected in human A549 cells assessed as reduction in viral phosphoprotein at 10 uM incubated for 15 hrs by Western blot analysis; type: functional, organism-based; method in brief: as §5
[21] = target: T2, Nuclear factor NF-kappa-B complex (Homo sapiens); experiment: Inhibition of TNF-alpha-induced NF-kappaB (unknown origin) transfected in human HEK293 cells co-transfected with NF-kappaB-Luc gene incubated for 4 hrs by luciferase reporter gene; type: cell-based
Method in brief: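 HEK-293 cells transiently transfected with NF-κB luciferase reporter. At 15 h post-transfection, stimulated with 10 ng/ml TNF-α in the presence of compound. Luciferase activity then measured.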

[22] = system: Respiratory syncytial virus; experiment: Antiviral activity against RSV infected in human A549 cells assessed as reduction in viral titer at 2.5 uM incubated for 15 hrs by immunostaining analysis; type: functional
Method in brief: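 Dose-response: A549 cells infected with RSV long strain at MOI 1, then treated with a range of compound concentrations for 15 h. Total virus harvested and titred by immunostaining in HEp-2 cells with biotin-conjugated goat anti-RSV antibody. Reduction expressed as log decrease in titer relative to vehicle (DMSO) control.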

[23] = system: Respiratory syncytial virus; experiment: Antiviral activity against RSV infected in human A549 cells assessed as reduction in viral matrix protein at 10 uM incubated for 15 hrs by Western blot analysis; type: functional, organism-based; method in brief: as §5
[24] = target: T2, Nuclear factor NF-kappa-B complex (Homo sapiens); experiment: Inhibition of NF-kappaB in human A549 cells assessed as reduction in p65 Ser276 phosphorylation at 10 uM measured after 15 hrs by Western blot analysis; type: cell-based; method in brief: as §3
[25] = target: Interferon regulatory factor 3 (Homo sapiens) (UniProt Q14653); experiment: Inhibition of IRF3 in RSV-infected human A549 cells assessed as reduction in IRF3 Ser396 phosphorylation at 10 uM measured upto 15 hrs by Western blot analysis; conditions: time hrs <=15

T2 sequence (P19838 whole entry, looked up): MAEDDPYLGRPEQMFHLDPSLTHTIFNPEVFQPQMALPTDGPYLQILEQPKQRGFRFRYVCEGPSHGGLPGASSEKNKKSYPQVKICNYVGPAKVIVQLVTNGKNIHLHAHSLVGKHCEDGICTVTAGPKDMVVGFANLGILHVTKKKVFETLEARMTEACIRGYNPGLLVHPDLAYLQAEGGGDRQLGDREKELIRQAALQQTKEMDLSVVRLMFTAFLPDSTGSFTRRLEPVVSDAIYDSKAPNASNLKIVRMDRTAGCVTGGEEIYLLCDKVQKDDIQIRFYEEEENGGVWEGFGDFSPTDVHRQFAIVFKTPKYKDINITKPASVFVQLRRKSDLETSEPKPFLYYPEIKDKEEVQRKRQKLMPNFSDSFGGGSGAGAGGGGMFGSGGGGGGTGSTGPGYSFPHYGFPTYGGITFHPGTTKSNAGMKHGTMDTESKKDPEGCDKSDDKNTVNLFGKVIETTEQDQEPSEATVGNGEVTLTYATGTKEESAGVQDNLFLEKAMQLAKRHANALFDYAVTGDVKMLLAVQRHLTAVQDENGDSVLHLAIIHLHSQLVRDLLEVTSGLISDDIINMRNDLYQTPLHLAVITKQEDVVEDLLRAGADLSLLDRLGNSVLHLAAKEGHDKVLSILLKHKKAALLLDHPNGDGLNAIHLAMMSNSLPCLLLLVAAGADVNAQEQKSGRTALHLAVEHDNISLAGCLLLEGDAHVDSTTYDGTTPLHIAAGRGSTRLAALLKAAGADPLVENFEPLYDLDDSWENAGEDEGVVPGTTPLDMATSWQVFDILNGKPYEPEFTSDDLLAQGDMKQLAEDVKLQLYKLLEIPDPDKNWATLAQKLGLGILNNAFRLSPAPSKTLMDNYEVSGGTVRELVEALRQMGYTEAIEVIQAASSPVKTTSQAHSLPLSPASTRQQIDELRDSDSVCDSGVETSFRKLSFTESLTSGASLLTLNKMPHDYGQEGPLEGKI
T2 sequence (Q00653 whole entry, looked up): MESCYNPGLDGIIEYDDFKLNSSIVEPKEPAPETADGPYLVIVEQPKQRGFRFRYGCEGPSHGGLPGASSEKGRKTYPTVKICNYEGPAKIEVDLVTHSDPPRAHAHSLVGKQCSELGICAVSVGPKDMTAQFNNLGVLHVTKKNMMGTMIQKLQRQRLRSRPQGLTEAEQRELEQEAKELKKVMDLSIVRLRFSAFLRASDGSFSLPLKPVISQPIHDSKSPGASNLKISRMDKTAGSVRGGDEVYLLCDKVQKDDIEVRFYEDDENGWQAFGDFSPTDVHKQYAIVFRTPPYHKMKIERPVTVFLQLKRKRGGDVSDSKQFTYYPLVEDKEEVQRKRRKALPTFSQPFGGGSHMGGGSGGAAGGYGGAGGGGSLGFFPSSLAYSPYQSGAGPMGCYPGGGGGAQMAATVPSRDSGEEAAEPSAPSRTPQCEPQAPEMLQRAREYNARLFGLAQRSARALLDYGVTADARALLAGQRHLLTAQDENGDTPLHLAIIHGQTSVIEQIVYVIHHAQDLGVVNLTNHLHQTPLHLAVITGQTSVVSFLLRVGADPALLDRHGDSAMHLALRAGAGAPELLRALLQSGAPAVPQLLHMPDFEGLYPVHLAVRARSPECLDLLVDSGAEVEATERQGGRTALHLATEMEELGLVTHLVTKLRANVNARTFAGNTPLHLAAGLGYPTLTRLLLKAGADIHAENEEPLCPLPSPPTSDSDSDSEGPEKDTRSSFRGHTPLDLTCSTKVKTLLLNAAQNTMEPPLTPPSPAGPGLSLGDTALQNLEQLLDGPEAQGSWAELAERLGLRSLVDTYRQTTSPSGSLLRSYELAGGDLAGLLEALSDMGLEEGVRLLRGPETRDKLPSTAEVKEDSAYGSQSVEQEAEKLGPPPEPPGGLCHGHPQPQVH
T2 sequence (Q04206 whole entry, looked up): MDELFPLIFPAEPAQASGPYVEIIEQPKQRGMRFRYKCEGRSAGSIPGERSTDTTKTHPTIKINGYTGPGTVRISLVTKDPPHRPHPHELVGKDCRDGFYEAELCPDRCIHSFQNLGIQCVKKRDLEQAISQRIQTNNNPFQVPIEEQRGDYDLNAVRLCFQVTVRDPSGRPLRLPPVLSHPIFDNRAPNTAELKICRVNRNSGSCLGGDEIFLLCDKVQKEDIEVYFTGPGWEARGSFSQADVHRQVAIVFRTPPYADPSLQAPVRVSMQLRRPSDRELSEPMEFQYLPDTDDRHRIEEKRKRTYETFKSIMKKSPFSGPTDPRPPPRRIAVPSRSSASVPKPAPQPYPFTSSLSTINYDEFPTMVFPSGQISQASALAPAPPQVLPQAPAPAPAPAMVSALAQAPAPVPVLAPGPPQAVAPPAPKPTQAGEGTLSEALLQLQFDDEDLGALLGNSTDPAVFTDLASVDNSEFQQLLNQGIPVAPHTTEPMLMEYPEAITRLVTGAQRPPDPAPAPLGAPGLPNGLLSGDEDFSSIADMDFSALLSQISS

SMILES	log(activity) [1]	inhibition (A549 [2])	inhibition (A549 [3])	inhibition (A549 [4])	CC50 (A549 [5]) [µM]	inhibition (A549 [6])	also measured
O=C(Nc1ccc(NC2CCCC2)cc1Cl)c1cc(Cl)ccc1O	1.44						
O=C(Nc1ccc(NCc2ccc(F)cc2)cc1Cl)c1cc(Cl)ccc1O	1.54						
O=C(Nc1ccc(N2CCOCC2)cc1Cl)c1cc(Cl)ccc1O	1.74	Active	Active	Active	89.9	Active	
O=C(Nc1ccc(NCC2CCCC2)cc1Cl)c1cc(Cl)ccc1O	1.42				141		
CS(=O)(=O)CCCn1c(Cn2c(=O)n(CC(F)(F)F)c3ccncc32)cc2cc(Cl)ccc21							inhibition [7]: Active; inhibition [8]: inactive
CCCNc1ccc(NC(=O)c2cc(Cl)ccc2O)c(Cl)c1	1.82	Active	Active	Active	69.7	Active	inhibition (SAEC [9]): Active
O=C(Nc1ccc(N2CCCC2)cc1Cl)c1cc(Cl)ccc1O	1.51						
CC(=O)Nc1ccc(NC(=O)c2cc(Cl)ccc2O)c(Cl)c1	0.09						
Nc1ccc(NC(=O)c2cc(Cl)ccc2O)c(Cl)c1	-0.01						
O=C(Nc1ccc(NCc2cccnc2)cc1Cl)c1cc(Cl)ccc1O	0.54	inactive	inactive	inactive		inactive	inhibition (SAEC [10]): inactive; inhibition (SAEC [9]): inactive; inhibition (SAEC [11]): inactive
CCCC(C)(C)Nc1ccc(NC(=O)c2cc(Cl)ccc2O)c(Cl)c1	1.81				23.7		
O=C(Nc1ccc(NCc2ccccc2)cc1Cl)c1cc(Cl)ccc1O	1.53				81.3		
CC1(Nc2ccc(NC(=O)c3cc(Cl)ccc3O)c(Cl)c2)CCCCC1	1.82	Active	Active	inactive	86.5	Active	inhibition [12]: Active; inhibition [13]: Active; inhibition [14]: Active; inhibition [15]: Active; inhibition (SAEC [10]): Active; inhibition [16]: Active; inhibition (SAEC [9]): Active; inhibition (SAEC [11]): Active; inhibition [17]: Active; inhibition [18]: Active; inhibition [19]: inactive; inhibition [20]: Active; inhibition [21]: inactive; inhibition [7]: Active; log(activity) [22]: 1.57; inhibition [23]: Active; inhibition [24]: inactive; inhibition [25]: Active
O=C(Nc1ccc(NCCCO)cc1Cl)c1cc(Cl)ccc1O	-0.16						
CCCN(CCC)c1ccc(NC(=O)c2cc(Cl)ccc2O)c(Cl)c1	1.91	Active	Active	Active	323	Active	inhibition (SAEC [10]): Active
CCCCCCC(C)Nc1ccc(NC(=O)c2cc(Cl)ccc2O)c(Cl)c1 (stereo not drawn)	1.16				18.6		
CC(C)(C)OC(=O)N1CCC(CNc2ccc(NC(=O)c3cc(Cl)ccc3O)c(Cl)c2)CC1	1.53						
O=C(Nc1ccc(NCc2cc(C(F)(F)F)cc(C(F)(F)F)c2)cc1Cl)c1cc(Cl)ccc1O	2.59				22.9		
CC(C)Nc1ccc(NC(=O)c2cc(Cl)ccc2O)c(Cl)c1	1.88	Active	Active	Active	82.7	Active	
O=C(Nc1ccc(NCC2CCNCC2)cc1Cl)c1cc(Cl)ccc1O	-0.07						
